Data published in ChEMBL document CHEMBL6134787, “Fexinidazole optimization: enhancing anti-leishmanial profile, metabolic stability and hERG safety” (RSC Med Chem, 2024).
The source made the active and inactive calls. The calls are words filed in the database; no cut-off is given here.

Assays:
Leishmania amazonensis [1] = assay: Antileishmanial activity against wild type Leishmania amazonensis LV78 promastigotes […] assessed as inhibition of parasite growth incubated for 72 hrs by automatic microtiter plate reader analysis; assay type: functional, organism-based
Method in brief: (§1)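 Promastigotes were grown in Schneider's medium (4 mM glutamine, gentamicin, 10% heat-inactivated FBS, pH 6.9, 27 °C). Cells were seeded at 1.5 × 10^5/well and exposed to a concentration series for 72 h at 27 °C.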

Leishmania braziliensis [2] = assay: Antileishmanial activity against wild type Leishmania braziliensis UA847 promastigotes […] assessed as inhibition of parasite growth incubated for 72 hrs by automatic microtiter plate reader analysis; assay type: functional, organism-based; method in brief: as §1
Leishmania major = assay: Antileishmanial activity against wild type Leishmania major FV1 promastigotes […] assessed as inhibition of parasite growth incubated for 72 hrs by automatic microtiter plate reader analysis; assay type: functional, organism-based; method in brief: as §1
Leishmania donovani [3] = assay: Antileishmanial activity against wild type Leishmania donovani HU3 promastigotes […] assessed as inhibition of parasite growth incubated for 72 hrs by automatic microtiter plate reader analysis; assay type: functional, organism-based
Leishmania donovani [4] = assay: Antileishmanial activity against miltefosine resistant Leishmania donovani HU3MILR40 promastigotes […] assessed as inhibition of parasite growth incubated for 72 hrs by automatic microtiter plate reader analysis; assay type: functional, organism-based
Method in brief: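 Promastigote (free parasite) assay: Schneider's Drosophila medium with 4 mM glutamine, 25 μg mL−1 gentamicin, 10% heat-inactivated FBS, pH 6.9, 27 °C. 1.5 × 10^5 promastigotes per well exposed to a concentration series for 72 h at 27 °C.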

[5] = Cytotoxicity against mouse L929 cells assessed as inhibition of cell growth incubated for 72 hrs by MTS assay; assay type: toxicity, cell-based
Method in brief: (§2)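 Cells in DMEM + 10% heat-inactivated FBS with penicillin/streptomycin at 37 °C, 5% CO2. They were seeded at 1 × 10^4/well and incubated with a concentration series for 72 h at 37 °C. Viability was read by MTS/PMS assay at 490 nm and IC50 derived.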

RAW264.7 = assay: Cytotoxicity against mouse RAW264.7 cells assessed as inhibition of cell growth incubated for 72 hrs by MTS assay; assay type: functional, cell-based; details: RAW264.7, 72 h; method in brief: as §2
[6] = target: T1, Voltage-gated inwardly rectifying potassium channel KCNH2 (Homo sapiens, UniProt Q12809); assay: Inhibition of human ERG stably overexpressed in HEK293 cells incubated for 30 mins by FLIPR assay; assay type: toxicity, cell-based; details: human, hek293, 0.5 h; time 30 min
[7] = Metabolic stability in rat liver microsome assessed as compound remaining at 20 uM measured after 32 mins in presence of NADP and GSH by HPLC analysis; assay type: ADME; details: liver microsomes, read-out: Stability
Method in brief: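 Rat liver microsomes (final 2 mg/mL) in 50 mM phosphate pH 7.4 with 0.3 mM NADP+, 5.3 mM glucose-6-phosphate, G6PDH, 10 mM MgCl2 and 5 mM EDTA. 20 μM compound added at 37 °C. Aliquots at 0, 16 and 32 min were quenched in ice-cold acetonitrile and centrifuged. HPLC peak area at 254/280 nm was expressed relative to 0 min.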

[8] = Metabolic stability in rat liver S9 fraction assessed as compound remaining at 20 uM measured after 32 mins in presence of NADP and GSH by HPLC analysis; assay type: ADME, subcellular; details: read-out: Stability
Method in brief: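 Rat liver S9 (final 4 mg/mL) in 50 mM phosphate pH 7.4 with NADPH-regenerating system (0.3 mM NADP+, 5.3 mM glucose-6-phosphate, G6PDH), 10 mM MgCl2 and 5 mM EDTA. Pre-warmed 10 min at 37 °C, then 20 μM compound and 5.5 μM GSH added. Samples taken at 0, 16 and 32 min were quenched in ice-cold acetonitrile. HPLC (254/280 nm) peak area was expressed relative to 0 min.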

[9] = Hepatotoxicity against mouse TAMH cells assessed as cell viability at 125 uM incubated for 48 hrs by MTT assay; assay type: toxicity, cell-based
Method in brief: (§3)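 TAMH mouse liver cells in FCS-free DMEM/F12 with 5% PANEXIN NTA, 10 mM nicotinamide and gentamicin. Seeded at 20 000/well and attached 24 h at 37 °C, 5% CO2. DMSO-diluted compounds were applied for 24 or 48 h. MTT was added for 4 h, formazan dissolved in DMSO and A570 read. Viability was background-corrected and expressed relative to DMSO controls; mean ± SD, ≥3 experiments.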

[10] = Hepatotoxicity against human HepG2 cells assessed as cell viability at 125 uM incubated for 48 hrs by MTT assay; assay type: toxicity, cell-based; details: hepg2, 48 h, 125 µM
Method in brief: (§4)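 HEP-G2 cells in RPMI 1640 + 10% heat-inactivated FBS, penicillin/streptomycin. Seeded at 15 000/well and attached 24 h at 37 °C, 5% CO2. Compounds were serially diluted in DMSO, with 24 or 48 h exposure. MTT (2.5 mg/mL solution) was added for 4 h, formazan dissolved in DMSO and A570 read. Viability was background-corrected against DMSO-treated cell controls; mean ± SD, ≥3 experiments.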

[11] = Hepatotoxicity against mouse TAMH cells assessed as cell viability at 7.8 to 125 uM incubated for 24 to 48 hrs by MTT assay; assay type: toxicity, cell-based; details: dose lower 7.8 µM, time lower 24 hrs, dose upper 125 µM, time upper 48 hrs, read-out: Activity; method in brief: as §3
[12] = Hepatotoxicity against mouse TAMH cells assessed as reduction in cell viability at 125 uM incubated for 24 hrs by MTT assay; assay type: toxicity, cell-based; method in brief: as §3
[13] = Hepatotoxicity against human HepG2 cells assessed as reduction in cell viability at 125 uM incubated for 24 hrs by MTT assay; assay type: toxicity, cell-based; details: hepg2, 24 h; method in brief: as §4
[14] = target: T1, Voltage-gated inwardly rectifying potassium channel KCNH2; assay: (§5) Inhibition of human ERG stably overexpressed in HEK293 cells assessed as remaining activity at 6 uM incubated for 30 mins by FLIPR assay; assay type: toxicity, cell-based; details: hek293, 0.5 h, 6 µM
Method in brief: (§6)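 HEK-293 cells stably expressing hERG, seeded at 60 000/well and grown 24 h. Compounds were added in DMSO (final 0.5%) and incubated 30 min in the dark. After 20 s baseline, Tl+ stimulus (3 mM) was added and fluorescence (ex 485/em 535 nm) recorded for 2.5 min.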

hERG (KCNH2) [15] = target: T2, hERG (KCNH2) (Homo sapiens, UniProt Q12809); assay: Inhibition of human ERG stably overexpressed in HEK293 cells assessed as remaining activity at 25 uM incubated for 30 mins by FLIPR assay; assay type: toxicity, cell-based; details: HEK293 cells stably overexpressing hERG, read-out: Activity; method in brief: as §6
Leishmania amazonensis [16] = assay: Antileishmanial activity against wild type Leishmania amazonensis LV78 amastigotes infected in mouse peritoneal macrophage assessed as inhibition of parasite growth incubated for 72 hrs by giemsa staining based analysis; assay type: functional, organism-based
Method in brief: (§7)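 Mouse peritoneal macrophages (1 × 10^5/well on coverslips, DMEM + 10% heat-inactivated FBS, penicillin/streptomycin) adhered overnight at 37 °C, 5% CO2. They were infected overnight with late-log promastigotes at a 20:1 parasite:macrophage ratio. Cells were then treated with compound for 72 h at 37 °C and Giemsa-stained. Amastigotes per 100 macrophages were counted to derive IC50; mean ± SD of 3–4 independent experiments.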

Leishmania braziliensis [17] = assay: Antileishmanial activity against wild type Leishmania braziliensis UA847 amastigotes infected in mouse peritoneal macrophage assessed as inhibition of parasite growth incubated for 72 hrs by giemsa staining based analysis; assay type: functional, organism-based; method in brief: as §7
Leishmania donovani [18] = assay: Antileishmanial activity against wild type Leishmania donovani HU3 amastigotes infected in mouse peritoneal macrophage assessed as inhibition of parasite growth incubated for 72 hrs by giemsa staining based analysis; assay type: functional, organism-based
Method in brief: (§8)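 Mouse peritoneal macrophages in DMEM + 10% heat-inactivated FBS, penicillin/streptomycin; 1 × 10^5 cells per well on coverslips, adhered overnight at 37 °C, 5% CO2, non-adherent cells washed off. Infected overnight with late-log promastigotes at parasite:macrophage 40:1. Compound exposure 72 h at 37 °C; Giemsa stain, amastigotes per 100 macrophages counted, IC50 derived; means ± SD of 3–4 independent experiments.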

Leishmania donovani [19] = assay: Antileishmanial activity against miltefosine resistant Leishmania donovani HU3MILR40 amastigotes infected in mouse peritoneal macrophage assessed as inhibition of parasite growth incubated for 72 hrs by giemsa staining based analysis; assay type: functional, organism-based; method in brief: as §8
[20] = Cytotoxicity against mouse peritoneal macrophage assessed as inhibition of cell growth incubated for 72 hrs by giemsa staining based analysis; assay type: toxicity; details: peritoneal macrophages
[21] = Selectivity ratio of IC50 for cytotoxicity against mouse peritoneal macrophage assessed as inhibition of cell growth to IC50 for antileishmanial activity against miltefosine resistant Leishmania donovani HU3MILR40 amastigotes infected in mouse peritoneal macrophage assessed as inhibition of parasite growth; assay type: toxicity, cell-based; details: peritoneal macrophages, read-out: Ratio IC50
Leishmania donovani [22] = assay: Antileishmanial activity against miltefosine resistant Leishmania donovani HU3MILR40 amastigotes infected in mouse peritoneal macrophage assessed as inhibition of parasite growth at 1.5 uM incubated for 72 hrs by giemsa staining based analysis; assay type: functional, organism-based
Method in brief: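 Adherent mouse peritoneal macrophages on coverslips infected overnight with late-log HU3MILR40 promastigotes (40 parasites per macrophage), then exposed to compound at a single fixed concentration in DMEM + 10% FBS for 72 h at 37 °C. Giemsa-stained coverslips imaged at 1000×; amastigotes per 100 macrophages counted versus DMSO control; mean ± SD of three independent experiments, Student's t-test.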

hERG (KCNH2) [23] = target: T2, hERG (KCNH2); assay: as §5; assay type: toxicity, cell-based; details: HEK293 cells stably overexpressing hERG, read-out: Activity; method in brief: as §6

T1 sequence (Q12809 whole entry): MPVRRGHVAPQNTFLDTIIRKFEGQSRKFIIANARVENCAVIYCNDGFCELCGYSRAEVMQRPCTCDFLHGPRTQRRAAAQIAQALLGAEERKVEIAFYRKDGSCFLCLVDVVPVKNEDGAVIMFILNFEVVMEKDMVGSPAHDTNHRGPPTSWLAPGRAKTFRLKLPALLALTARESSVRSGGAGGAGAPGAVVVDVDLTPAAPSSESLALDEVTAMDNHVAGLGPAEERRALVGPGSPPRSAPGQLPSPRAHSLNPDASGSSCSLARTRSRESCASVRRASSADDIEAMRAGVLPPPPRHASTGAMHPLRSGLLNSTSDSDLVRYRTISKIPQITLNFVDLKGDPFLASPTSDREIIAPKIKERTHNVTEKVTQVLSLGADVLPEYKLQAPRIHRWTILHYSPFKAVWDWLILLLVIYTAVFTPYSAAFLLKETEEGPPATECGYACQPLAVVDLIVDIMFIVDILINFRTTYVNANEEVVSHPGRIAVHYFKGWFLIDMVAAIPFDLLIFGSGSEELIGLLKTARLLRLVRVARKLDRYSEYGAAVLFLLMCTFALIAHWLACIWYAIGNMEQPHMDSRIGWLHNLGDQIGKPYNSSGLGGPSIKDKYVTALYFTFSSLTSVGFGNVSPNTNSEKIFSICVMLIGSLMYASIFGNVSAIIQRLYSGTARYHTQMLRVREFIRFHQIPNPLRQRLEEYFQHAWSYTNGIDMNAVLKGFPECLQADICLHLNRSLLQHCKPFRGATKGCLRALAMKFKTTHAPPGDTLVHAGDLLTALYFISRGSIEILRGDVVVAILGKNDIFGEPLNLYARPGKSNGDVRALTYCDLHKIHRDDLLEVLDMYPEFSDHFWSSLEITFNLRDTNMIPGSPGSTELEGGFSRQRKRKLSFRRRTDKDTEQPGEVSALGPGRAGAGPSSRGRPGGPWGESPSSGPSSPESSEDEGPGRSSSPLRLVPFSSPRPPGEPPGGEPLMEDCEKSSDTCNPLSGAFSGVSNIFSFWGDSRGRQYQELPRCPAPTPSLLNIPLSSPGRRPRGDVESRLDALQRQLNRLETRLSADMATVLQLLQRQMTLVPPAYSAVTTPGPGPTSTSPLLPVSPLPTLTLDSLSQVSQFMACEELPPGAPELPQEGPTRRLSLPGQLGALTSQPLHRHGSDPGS
T2 sequence (Q12809 whole entry): as above

Row | Structure (SMILES) | IC50 (Leishmania amazonensis [1]) | IC50 (Leishmania braziliensis [2]) | IC50 (Leishmania major) | IC50 (Leishmania donovani [3]) | IC50 (Leishmania donovani [4]) | IC50 at 72 h [5] | IC50 (RAW264.7) | IC25 [6] | remaining at 32 min, 20 µM [7] | remaining at 32 min, 20 µM [8] | viability at up to 125 µM [11] | other results
1 | Cn1c([N+](=O)[O-])cnc1COc1ccc(S(C)(=O)=O)cc1 [FEXINIDAZOLE SULFONE] | 9.4 µM | 5.9 µM | 1.7 µM | 3.8 µM | 5.6 µM | > 100 µM | > 100 µM | 42.2 µM | 100% | 100% | > 50% | Activity [9]: Non-toxic; Activity [10]: Non-toxic
2 | C[S+]([O-])c1ccc(OCC2Cn3cc([N+](=O)[O-])nc3O2)cc1 (racemic) | > 20 µM | > 20 µM | > 20 µM | 10.2 µM | 7.1 µM | > 100 µM | > 100 µM | 30.1 µM | 100% | 100% | 56% | Activity [12]: 58%; Activity [13]: 40.8%; inhibition (INH) [14]: Not_active
3 | CSc1ccc(OCc2nccn2C)cc1 | > 20 µM | > 20 µM | > 20 µM | > 20 µM | > 20 µM | > 100 µM | > 91.1 µM | 34.5 µM | 100% | 100% | > 50% | activity at 0.5 h, 25 µM (hERG (KCNH2) [15]): 83%
4 | CSc1ccc(OC[C@@H]2Cn3cc([N+](=O)[O-])nc3O2)cc1 | 1.2 µM | 1.4 µM | 3.1 µM | 1.1 µM | 0.5 µM | > 92.2 µM | > 68.5 µM | > 6.2 µM | 67.5% | 97% | > 50% | IC50 (Leishmania amazonensis [16]): 0.6 µM; IC50 (Leishmania braziliensis [17]): 0.5 µM; IC50 (Leishmania donovani [18]): 0.4 µM; IC50 (Leishmania donovani [19]): 0.4 µM; IC50 at 72 h [20]: > 88 µM; selectivity ratio [21]: > 220; Activity (Leishmania donovani [22]): Active; activity at 0.5 h, 6 µM (hERG (KCNH2) [23]): 87%
